{
  "source": "paper PMC8314033",
  "about": "(BioImpacts : BI, 2020)",
  "key": {"[1]": {"tested_on": "MCF7 (breast cancer cell lines)", "test": "In vitro cell antiproliferative test", "format": "cell-based, human", "details": "MCF7, 200 µg/mL, 48 hours", "outline": "(§1)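 Cells grown in DMEM with 10% heat-inactivated FBS and penicillin-streptomycin, detached with trypsin-EDTA, and counted by trypan blue. Plated at 10 × 10³ cells/well and allowed to attach for 24 h at 37°C, 5% CO2. Exposed 48 h to isolated compounds at 1.8–200 µg/mL final, in triplicate. MTT added at 1 mg/mL final for 4 h, formazan dissolved in DMSO, and A570 read. Survival calculated as a percentage of untreated wells.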"}, "[2]": {"tested_on": "3T3 (non-cancer immortal cell lines)", "test": "In vitro cell antiproliferative test", "format": "cell-based", "details": "3T3, 200 µg/mL, 48 hours", "outline": "as §1"}, "[3]": {"test": "Hydroxyl radical scavenging activity", "details": "5 minutes, 560 nm; standard ascorbic acid"}},
  "data": [
    {"smiles": "CC(C)=CCc1c(O)cc(O)cc1-c1cc2ccc(O)c(CC=C(C)C)c2o1", "note": "[Cathafuran B, cathafuran B]", "values": [
      {"measurement": "% of cell survival", "setting": "[1]", "value": 8.89, "unit": "%"},
      {"measurement": "% of cell survival", "setting": "[2]", "value": 20.58, "unit": "%"}
    ]},
    {"smiles": "C[C@H]1[C@H](C)CC[C@]2(C(=O)O)CC[C@]3(C)C(=CC[C@@H]4[C@@]5(C)CC[C@H](O)C(C)(C)[C@@H]5CC[C@]43C)[C@H]12", "note": "[Ursolic acid, ursolic acid]", "values": [
      {"measurement": "% of cell survival", "setting": "[1]", "value": 8.46, "unit": "%"},
      {"measurement": "% of cell survival", "setting": "[2]", "value": 17.58, "unit": "%"}
    ]},
    {"smiles": "Oc1cc(O)cc(-c2cc3ccc(O)cc3o2)c1", "note": "[Moracin M]", "values": [
      {"measurement": "% of cell survival", "setting": "[1]", "value": 16.09, "unit": "%"},
      {"measurement": "% of cell survival", "setting": "[2]", "value": 21.6, "unit": "%"}
    ]},
    {"smiles": "O=C1O[C@H]([C@@H](O)CO)C(O)=C1O", "note": "[ascorbic acid]", "values": [
      {"measurement": "Hydroxyl radical scavenging EC50", "setting": "[3]", "value": 6.58, "unit": "µg/mL"}
    ]}
  ]
}
